One experiment deals with α-glucosidase (Saccharomyces cerevisiae, UniProt P53341). Kind of experiment: affinity ultrafiltration UPLC–Q-TOF–MS/MS screening, binding rate. The conditions noted are these: peak area reduction in CGB extract after ultrafiltration. In a few lines:
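95% ethanol reflux extract of whole herb: three 3 h extractions at 1:13 m/v, then concentrated and dried. Extract incubated with yeast α-glucosidase and ultrafiltered on a 10 kDa membrane. Bound ligands released from the retentate with methanol and identified by UPLC-Q-TOF-MS/MS.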

For experiment [1], the target named is Saccharomyces cerevisiae α-glucosidase (Saccharomyces cerevisiae, UniProt P53341). Kind of experiment: α-glucosidase inhibition assay. It counts as biochemical.
Chain of Saccharomyces cerevisiae α-glucosidase (P53341 whole entry): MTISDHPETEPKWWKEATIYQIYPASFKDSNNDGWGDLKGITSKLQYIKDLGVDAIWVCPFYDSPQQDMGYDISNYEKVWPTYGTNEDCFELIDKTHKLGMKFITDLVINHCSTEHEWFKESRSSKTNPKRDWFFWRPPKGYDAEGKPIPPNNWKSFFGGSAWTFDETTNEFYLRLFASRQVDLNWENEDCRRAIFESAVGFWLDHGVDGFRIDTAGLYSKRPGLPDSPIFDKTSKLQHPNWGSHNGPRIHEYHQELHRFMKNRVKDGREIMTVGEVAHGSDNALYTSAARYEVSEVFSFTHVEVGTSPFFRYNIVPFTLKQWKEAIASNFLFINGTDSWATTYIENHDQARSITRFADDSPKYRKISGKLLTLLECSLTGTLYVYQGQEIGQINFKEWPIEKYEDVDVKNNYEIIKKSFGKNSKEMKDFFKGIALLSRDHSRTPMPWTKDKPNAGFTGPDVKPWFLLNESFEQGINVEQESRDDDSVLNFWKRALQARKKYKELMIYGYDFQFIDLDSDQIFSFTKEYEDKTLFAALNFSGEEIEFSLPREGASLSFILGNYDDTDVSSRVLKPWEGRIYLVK

Chain of α-glucosidase (P53341 whole entry): as above

Consider `O=c1c(O[C@@H]2O[C@H](CO)[C@H](O)[C@H](O)[C@H]2O)c(-c2ccc(O)c(O)c2)oc2cc(O)cc(O)c12` [hyperoside], for which the “AD (affinity degree, binding rate to α-glucosidase)” value (shortened to “AD”) on α-glucosidase was found to be 23.4%. The compound also showed an IC50 in experiment [1] of 1072.4 ± 0.54 µM.

As for `COc1c(-c2ccc(O)c(O)c2)oc2cc(O)cc(O)c2c1=O` [3-O-methylquercetin], on α-glucosidase, the “AD” value is reported as 17.2%. The IC50 in experiment [1] was found to be 436.35 ± 0.01 µM.

As for `O=c1c(O)c(-c2ccc(O)c(O)c2)oc2cc(O)cc(O)c12` [quercetin], the “AD” value on α-glucosidase was found to be 12.4%.

Source of the values: article PMC11064185 (ACS Omega, 2024).
